# From paper PMC9614283 (Journal of medicinal chemistry, 2017)
# Assays:
# [1] = target: human recombinant PDE5A1 (Homo sapiens, UniProt O76074); test: PDE5 fluorescent; format: biochemical
# Outline: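 Reactions ran 60 min at room temperature with 0.1-0.45 ng PDE5, 100 nM FAM-cGMP or FAM-cAMP substrate and test compound. Binding agent was then added for 60 min at room temperature, and fluorescence was read at ex 485/em 528 nm and converted to polarisation. Each concentration was run in duplicate. Activity was normalised between no compound (100%) and no enzyme and no compound (0%). IC50 came from sigmoidal non-linear regression; values are average ± S.E.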
# [2] = target: T1, PDE6C (Homo sapiens, UniProt P51160); conditions: read-out: PDE6C IC50; recombinant human enzyme; cited from earlier work
# [3] = tested on: cGMP levels in the hippocampus of mice; conditions: dosed at 3 mg/kg; cited from earlier work
# [4] = tested on: AD mouse models; conditions: pharmacological treatment of two different AD mouse models; cited from earlier work
# [5] = tested on: cGMP levels in the hippocampus of mice; test: Hippocampal cGMP levels after foot shock; format: in vivo; conditions: WT mice, 3 mg/kg ip, 180 s after foot shock; not significant (p = 0.097)
# Outline: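 Male and female C57Bl6 mice, 2-3 months old (20-25 g), received 3 mg/kg i.p. in 2% DMSO & 2% Tween, or vehicle alone. Foot shock was given 30 min later. Mice were killed by cervical dislocation and decapitation 10 s, 1 min or 3 min after shock. Hippocampi were snap-frozen. cGMP was measured by enzyme immunoassay in duplicate and normalised to BCA protein. n=3 per group; t-test/2-way ANOVA.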
# [6] = tested on: hippocampal long-term potentiation (LTP); test: Hippocampal slice LTP electrophysiology, acute bath perfusion; format: cell-based, mice; conditions: 50 nM bath perfusion
# [7] = target: T1, PDE6C; test: PDE6 fluorescent; format: biochemical; conditions: PDE6C vs PDE5A1
# T1 sequence (P51160 whole entry): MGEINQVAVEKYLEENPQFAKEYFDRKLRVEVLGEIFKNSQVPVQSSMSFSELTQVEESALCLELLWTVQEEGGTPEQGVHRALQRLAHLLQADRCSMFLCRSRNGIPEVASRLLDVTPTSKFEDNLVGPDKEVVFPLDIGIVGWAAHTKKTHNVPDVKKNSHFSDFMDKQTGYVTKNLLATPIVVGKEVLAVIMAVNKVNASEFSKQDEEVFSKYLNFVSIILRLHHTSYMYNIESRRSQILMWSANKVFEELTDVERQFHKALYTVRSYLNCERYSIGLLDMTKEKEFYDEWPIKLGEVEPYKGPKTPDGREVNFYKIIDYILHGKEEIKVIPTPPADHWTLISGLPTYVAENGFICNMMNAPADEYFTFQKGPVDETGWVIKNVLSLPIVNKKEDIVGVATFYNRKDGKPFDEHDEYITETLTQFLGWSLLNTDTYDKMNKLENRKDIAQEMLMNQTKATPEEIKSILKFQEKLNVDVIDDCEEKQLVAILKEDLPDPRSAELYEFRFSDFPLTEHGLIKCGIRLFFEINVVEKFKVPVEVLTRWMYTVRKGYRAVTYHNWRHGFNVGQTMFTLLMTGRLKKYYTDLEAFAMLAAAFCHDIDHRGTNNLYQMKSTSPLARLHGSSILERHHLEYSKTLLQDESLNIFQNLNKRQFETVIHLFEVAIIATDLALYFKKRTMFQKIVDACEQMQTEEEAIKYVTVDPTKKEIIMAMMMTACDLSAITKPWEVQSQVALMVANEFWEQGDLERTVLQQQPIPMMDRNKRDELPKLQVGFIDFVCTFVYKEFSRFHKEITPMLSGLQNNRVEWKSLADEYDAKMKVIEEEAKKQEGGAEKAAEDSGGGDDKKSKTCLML
structure (smiles),measurement,setting,value
"COc1ccc(CNc2c3c(nc4ccccc24)CCN(C(C)=O)C3)cc1Cl [17a, 1-(10-((3-Chloro-4-methoxybenzyl)amino)-3,4-dihydrobenzo[b][1,6]naphthyridin-2(1H)-yl)ethan-1-one]",IC50,[1],110 ± 3.3 nM
COc1ccc(CNc2c(CO)cnc3c(C4CC4)cc(C#N)cc23)cc1Cl [compound 1],IC50,[2],339 nM
same,cGMP in the hippocampus of mice,[3],elevation
same,learning and memory,[4],rescues learning and memory
"COc1ccc(CNc2c3c(nc4ccc(C#N)cc24)CCN(C(C)=O)C3)cc1Cl [compound 6c, 2-Acetyl-10-[(3-chloro-4-methoxybenzyl)amino]-1,2,3,4-tetrahydrobenzo[b][1,6]naphthyridine-8-carbonitrile]",increase of hippocampal cGMP levels,[5],slight increase
same,effect on LTP in WT slices,[6],did not have any effect
"CCN1Cc2nc3ccc(C#N)cc3c(NCc3ccc(OC)c(Cl)c3)c2C1=O [compound 24a, 9-((3-Chloro-4-methoxybenzyl)amino)-2-ethyl-1-oxo-2,3-dihydro-1H-pyrrolo[3,4-b]quinoline-7-carbonitrile]",selectivity for PDE5 versus PDE6,[7],~ 100 fold
